Experimental data collected from several papers.
Compare with care: the assays were run in different laboratories.
Target: Insulin-like growth factor 1 receptor (IGF1R, Homo sapiens, UniProt P08069)

Cc1cnc(Nc2ccc(C(=O)N3CCC(N4CCCC4)CC3)cc2)nc1-c1cc2ccccc2s1 — remaining binding (binding, competition with immobilised ligand; 1 µM): 45%
FC(F)(F)Oc1cccc(-c2cnc3ccc(-c4ccncc4)nn23)c1 — remaining binding (cell-free assay, competition with immobilised ligand; 5 µM): 86%
N[C@H]1CCN(c2nccc(-c3cnn4ncccc34)n2)C1 — remaining binding (binding; 1 µM): 81%
CN(c1ccnc(CNc2nc(Nc3ccc4c(c3)CC(=O)N4)ncc2C(F)(F)F)n1)S(C)(=O)=O — remaining binding (cell-free assay, competition with immobilised ligand; 1 µM): 100%
F[C@@H]1CCN(c2nccc(-c3cnn4ncccc34)n2)C1 — remaining binding (binding; 1 µM): 89%
C=CC(=O)N1CCC(C(=O)NCC(=O)N2CCN(c3nc(-c4cnc(N)nc4C(F)F)nc(N4CCOCC4)n3)CC2)CC1 — remaining binding (binding, competition with immobilised ligand; 1 µM): 100%
CC(=O)c1c(NS(C)(=O)=O)c2cc(-c3ccc(Cl)cc3)c(-c3ccc(Cl)cc3Cl)nc2n(C)c1=O — remaining binding (cell-free assay, competition with immobilised ligand; 1 µM): 100%
C[C@@H]1CN(c2ccc3ncc(-c4ccc5[nH]nc(C6CC6)c5c4)n3n2)C[C@H](C)O1 — remaining binding (binding, competition with immobilised ligand; 0.5 µM): 100%
Cn1nc(C(=O)NCc2ccc(C(=O)O)cc2)cc1-c1ccc2[nH]ccc2c1 — remaining binding (cell-free assay, competition with immobilised ligand; 0.1 µM): 91%
C[C@@H]1CCN(c2nccc(-c3cnn4ncccc34)n2)C1 — remaining binding (binding; 1 µM): 53%
CCOCCn1cc(C(=O)Nc2ccc(-n3nc(-c4cccnc4)cc3C(F)(F)F)cn2)ccc1=O — remaining binding (cell-free assay, competition with immobilised ligand; 1 µM): 96%
CN(C)c1nccc(-c2cnc3ncccn23)n1 — remaining binding (binding; 1 µM): 89%
O=C(c1ccc(Nc2ncc(Cl)c(-c3ccc(Cl)s3)n2)cc1)N1CCC(N2CCCC2)CC1 — remaining binding (binding, competition with immobilised ligand; 1 µM): 19%
CN(C)c1nccc(-c2cnn3ncccc23)n1 — remaining binding (binding; 1 µM): 100%
NS(=O)(=O)c1cc(NC(=O)Cc2ccccc2)ccc1Oc1cccc(Cl)c1 — remaining binding (cell-free assay, competition with immobilised ligand; 1 µM): 100%
O=C(c1ccc(Nc2nccc(-c3cc4ccccc4s3)n2)cc1)N1CCC(N2CCCC2)CC1 — remaining binding (binding, competition with immobilised ligand; 1 µM): 100%
CCN1CCN(Cc2ccc(C(=O)Nc3ccc(C)c(Oc4ccc5c(c4)CC(=O)N5)c3)cc2C(F)(F)F)CC1 — remaining binding (binding, competition with immobilised ligand; 1 µM): 100%
Cc1cnn2ncc(-c3ccnc(N(C)C)n3)c2c1 — remaining binding (binding; 1 µM): 100%
O=C(Nc1c[nH]nc1C(=O)NC1CCNCC1)c1cc(F)cc(F)c1 — remaining binding (binding, competition with immobilised ligand; 1 µM): 100%
CO[C@@H](C)c1c(Nc2ccc([C@H](N(C)C(=O)C3CCS(=O)(=O)CC3)C(F)(F)F)cc2)cnc2cc(Cl)nn12 — remaining binding (cell-free assay, competition with immobilised ligand; 1 µM): 100%
CNC(=O)[C@@H]1CC[C@@H](n2c(-c3ccc4cnccc4c3)nc3ccc(C(=O)NCc4cccc(C(N)=O)c4)cc32)C1 — remaining binding (binding, competition with immobilised ligand; 1 µM): 100%
Cc1nc(C2CCN(C(=O)c3ccc(OC(F)(F)F)cc3N)CC2)c2ncc(N3CCN(C)CC3)cc2n1 — remaining binding (cell-free assay, competition with immobilised ligand; 1 µM): 91%
CN(c1nccc(-c2cnn3ncccc23)n1)C1CC1 — remaining binding (binding; 1 µM): 93%
CSc1cccnc1N1CCN(Cc2nc3ccccc3[nH]2)CC1 — remaining binding (cell-free assay, competition with immobilised ligand; 1 µM): 100%
COc1ncc2cc3ccccc3nc2c1C#N — remaining binding (cell-free assay, competition with immobilised ligand; 5 µM): 86%
